MT stabilize HCS: microtubule stabilizers in HeLa cells, primary screen, imaging, high-content imaging | hit rate 0.83% among 200,000 | HeLa tubulin immunostaining HCS, 24 h; share of cells brighter than vehicle mean+2SD | % tubulin-high responders, % at 10 µM;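 active means plate Z-score above 3 for both tubulin-high and condensed-nucleus cell shares, with cell loss under 80%, at 10 µM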;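 further: anti alpha tubulin signal scored within the nucleus-defined area of each cell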
RAM inhibit: inhibitors of the yeast RAM network, primary screen, dse1pr::URA3 reporter, 5-FOA selection | S. cerevisiae dse1pr::URA3 reporter, 5-FOA growth OD615, 2 d; analog-sensitive cbk1-as2 kinase mutant strain | inhibition, % at 50 µM | hit rate 1.8% among 190,000;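 active means inhibition above a set limit, 3 SD over mean compound inhibition, cut at about 8.4% in these data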;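 further: inhibition rescues growth on 5-FOA so higher OD means more RAM inhibition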
Yeast lifespan up: compounds extending yeast replicative lifespan, primary screen, S. cerevisiae, OD615; S. cerevisiae growth with nicotinamide; deaD strain in restrictive glucose medium; inhibition of the nicotinamide effect, % at 10 µM; hit rate 0.68% among 130,000;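 active means inhibition above a set limit, placed 3 SD over the median of all compounds, cut at about 26% in these data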
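assay system = DeaD-strain S. cerevisiae | buffer or medium = restrictive glucose medium | reagent = 1.5 mM nicotinamide | compound = 10 µM single point, 0.25% DMSO | incubation = 48 h compound exposure at 30 °C, humidified | signal = OD615 measurement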
Yeast growth inh: growth inhibitors of yeast BB579 in restrictive medium, primary screen, yeast lifespan-shortening project, S. cerevisiae. OD615, 48 h. inhibition, % at 10 µM. hit rate 0.51% among 140,000;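 active means inhibition above a set limit, 3 SD over the mean compound inhibition, cut at about 44% in these data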
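Test system: DeaD yeast strain BB579 / Buffer or medium: restrictive glucose-based CSMM-D medium / Doses: single 10 µM dose / Schedule: 4 h cell preincubation, 48 h compound exposure, 30 °C humidified / Technique: culture absorbance at 615 nm / Controls: amphotericin B positive control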
HMGR II inh: inhibitors of E. faecalis class II HMGR, primary screen, biochemical, Enterococcus faecalis. inhibition, % at 10 µM. purified E. faecalis HMGR, NADPH absorbance 340 nm kinetic. hit rate 0.41% among 190,000. HMG-CoA reductase (Enterococcus faecalis, mvaE). AID 1066, 2008;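 active means inhibition above a set limit, the median over all tested compounds plus 3 SD, cut at about 9.5% in these data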;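 further: enzyme runs in reverse so mevalonate oxidation gives rising NADPH absorbance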
bCat nuc transl: modulators of beta-catenin nuclear translocation, primary screen, imaging, HeLa cells, immunofluorescence, high-content; nuclear translocation activity, % at 5 µM; hit rate 0.3% among 190,000;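 active means nuclear translocation activity above 50% at 5 µM, with a well cell count of 50 or more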;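 further: per-cell ratio of nuclear to cytoplasmic median beta-catenin stain intensity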
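Test system: human HeLa cells, native beta-catenin. Compound dosing: 5 µM primary single dose, 0.1% DMSO, 0.02–20 µM confirmation series. Incubation: compound exposure 24 h at 37°C. Detection: beta-catenin immunostaining with DAPI counterstain, 20x imaging, 6 fields/well. Read-out basis: Nuclear/cytoplasmic beta-catenin signal ratio, % activation.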
RAM 5-FOA: 5-FOA growth of efflux-deficient control yeast, dose response, counter-screen for RAM network inhibitor project, S. cerevisiae, OD615. shares compounds with RAM inhibit. max inhibition, %. S. cerevisiae efflux-deficient reporter strain, 5-FOA growth OD615, 2 days. 1,200 tested, under 10 active; call rule not given here
Of the large screens only hits and unclear results are named; the others gave an inactive call (follow-up assays come after a bar, where shown). The list is not random: actives were taken first. Their share in the collection is about 3.5%.

COc1ccc(CC(=O)n2nc(-c3ccc(Cl)cc3)nc2NCc2ccco2)cc1	MT stabilize HCS 28, RAM inhibit 14 | RAM 5-FOA inactive
CC1CCN(Cc2cc(=O)oc3ccc4ccccc4c23)CC1	none (no result: MT stabilize HCS, RAM inhibit, Yeast lifespan up, Yeast growth inh, HMGR II inh)
COc1ccc(-c2nn(CCC(=O)O)cc2/C=C2\SC(N)=NC2=O)cc1OC	none
COCCCn1c(=O)/c(=C\c2ccccc2OC(F)F)s/c1=C(/C#N)C(=O)NCCOC	none (no result: MT stabilize HCS, RAM inhibit, Yeast lifespan up, Yeast growth inh, HMGR II inh)
NC(=O)CSc1nnc(-c2ccccc2Br)n1-c1cccc(C(F)(F)F)c1	none
CSc1nc2ccccc2cc1/C=C(\C#N)c1cccc(C)c1	RAM inhibit 13 (no result: bCat nuc transl) | RAM 5-FOA inactive
Cc1ccc(Cc2nnc3n(-c4cccc(C)c4)nc(C(=O)c4ccccc4)n3c2=O)cc1	RAM inhibit 14.7 (no result: Yeast lifespan up) | RAM 5-FOA inactive
COc1ccccc1C1CCCN1Cc1nc(-c2cc3c(cc2Cl)OCO3)oc1C (stereo not drawn)	none (no result: Yeast lifespan up, Yeast growth inh)
O=C(COc1ccccc1C(=O)NCc1ccccn1)Nc1ccc(Br)cc1	none (no result: Yeast lifespan up, Yeast growth inh)
C=C(C)C1CC=C(C)/C(=N\NC(=S)Nc2ccc(C)cc2)C1 (stereo not drawn)	RAM inhibit 17 (no result: bCat nuc transl) | RAM 5-FOA inactive
O=C(CSc1nnc2c(n1)[nH]c1ccccc12)Nc1cccc(S(=O)(=O)N2CCOCC2)c1	none (no result: MT stabilize HCS, RAM inhibit, Yeast lifespan up, Yeast growth inh, HMGR II inh)
COc1cc(NS(=O)(=O)c2ccc(NC(=O)/C=C/c3ccc([N+](=O)[O-])cc3)cc2)ncn1	none (no result: Yeast lifespan up, Yeast growth inh)
Cc1ccc(C(=O)CCC(=O)Nc2ccc(Cl)c(S(=O)(=O)Nc3cccc(Cl)c3)c2)cc1	none
COc1cc(/C=C2\SC(=S)N(CCC(=O)Nc3ccccc3)C2=O)cc(OC)c1OC	none (no result: Yeast lifespan up, Yeast growth inh)
Cc1ccc(NC(=O)CCSc2nnnn2-c2ccc3c(c2)OCO3)cc1C	RAM inhibit 11.6 | RAM 5-FOA inactive
COc1cccc(C2c3c(-c4cc(Cl)c(C)cc4O)n[nH]c3C(=O)N2Cc2cccnc2)c1 (stereo not drawn)	none (no result: bCat nuc transl)
COCCCNC(=O)/C(C#N)=c1\s/c(=C\c2ccccc2OC(F)F)c(=O)n1CCCOC	none
N#CC(C#N)=C(Nc1ccc(F)cc1)SCc1cccc(Br)c1	RAM inhibit 13.8 | RAM 5-FOA inactive
C=CCNC(=O)c1ccc2c(c1)nnn2C	RAM inhibit 13.5 | RAM 5-FOA inactive
Brc1ccc(Cn2c(-c3ccc(Br)o3)nc3ccccc32)o1	RAM inhibit 13.1 | RAM 5-FOA inactive
COc1cccc(CN(Cc2ccccc2F)S(=O)(=O)c2ccc(S(=O)(=O)NCc3ccccc3)cc2)c1	RAM inhibit 18 | RAM 5-FOA inactive
CC(C)N(Cc1nc(-c2ccc(Cl)cc2)no1)C(=O)/C=C/c1ccccc1	RAM inhibit 11.7 | RAM 5-FOA inactive
CCN(Cc1ccccc1)S(=O)(=O)c1ccc(S(=O)(=O)N(Cc2cccc(OC)c2)CC2CCCO2)cc1 (stereo not drawn)	RAM inhibit 16 (no result: bCat nuc transl) | RAM 5-FOA inactive
O=C(NNc1cc(Br)c(O)c(Br)c1)c1ccccc1	none (no result: Yeast lifespan up, Yeast growth inh)
COc1cccc(CN(CC2CCCO2)S(=O)(=O)c2ccc(S(=O)(=O)NCC3CCCO3)cc2)c1OC (stereo not drawn)	none (no result: bCat nuc transl)
CCCCCCOc1ccc(NC(=O)CC2C(=O)N(CC)C(=S)N2Cc2ccco2)cc1 (stereo not drawn)	RAM inhibit 17 | RAM 5-FOA inactive
COc1ccc(CC(=O)Nc2cccc(S(=O)(=O)N3CCCCCC3)c2)cc1OC	RAM inhibit 11.7 | RAM 5-FOA inactive
CC(=O)c1cc(CN2CCN(C(C)C)C(CCO)C2)cs1 (stereo not drawn)	none (no result: Yeast lifespan up, Yeast growth inh)
Nc1nc2n(n1)C(=O)CC(c1ccccc1)N2 (stereo not drawn)	none (no result: Yeast lifespan up, Yeast growth inh)
COCCCNC1=C(Cl)C(=O)c2ccccc2C1=O	none (no result: MT stabilize HCS, RAM inhibit, Yeast lifespan up, Yeast growth inh, HMGR II inh)
COc1ccc(C2c3c(-c4ccccc4O)n[nH]c3C(=O)N2Cc2ccco2)cc1 (stereo not drawn)	none (no result: MT stabilize HCS, RAM inhibit, Yeast lifespan up, Yeast growth inh, HMGR II inh)
CN(C)c1nc(SCCOC(=O)COc2ccc(Cl)cc2Cl)nc(N(C)C)n1	RAM inhibit 11.6 | RAM 5-FOA inactive
O=C(c1cccs1)n1nc(-c2ccc(Cl)cc2)nc1NCc1ccco1	RAM inhibit 13 | RAM 5-FOA inactive
COc1ccc(/C=C2\SC(=O)N(CCC(=O)Nc3ccccc3)C2=O)cc1OC	RAM inhibit 13 | RAM 5-FOA inactive
Cc1ccc(-n2ncc3c(SCc4ccccc4)ncnc32)cc1	RAM inhibit 11.9 | RAM 5-FOA inactive
O=C(O)CSc1nc(-c2ccc(Cl)cc2)nc2c1oc1ccccc12	RAM inhibit 15, Yeast growth inh 71 | RAM 5-FOA inactive
CN1CCN(c2ccc(CNC(=O)c3ccco3)cc2)CC1	none (no result: MT stabilize HCS, RAM inhibit, Yeast lifespan up, Yeast growth inh, HMGR II inh)
CCN1C(=O)C(CC(=O)Nc2ccc(OC)cc2)N(CCc2ccc(F)cc2)C1=S (stereo not drawn)	RAM inhibit 16 (no result: Yeast lifespan up, Yeast growth inh) | RAM 5-FOA inactive
CCCOc1ccc(-c2nn(-c3ccccc3)cc2/C=C2\SC(N)=NC2=O)cc1C	RAM inhibit 12.6 | RAM 5-FOA inactive
O=C(/C=C/c1ccco1)NC(=S)Nc1cc(-c2nc3ccccc3s2)ccc1Cl	none
CCOC(=O)c1cnn(-c2ccccc2)c1-n1cccc1C(=O)C(=O)Nc1ccccc1C(F)(F)F	RAM inhibit 14.4 | RAM 5-FOA inactive
O=[N+]([O-])c1ccc(-c2nnc(-c3ccccc3)c(NCCCO)n2)cc1	RAM inhibit 12.7 (no result: bCat nuc transl) | RAM 5-FOA inactive
Cc1ccc(S(=O)(=O)NC(C)(C)CN2CCC(Cc3ccccc3)CC2)cc1	none (no result: MT stabilize HCS, RAM inhibit, Yeast lifespan up, Yeast growth inh, HMGR II inh)
CCOC(=O)C1=C(C)NC(=O)NC1c1ccc2c(c1)OCCO2 (stereo not drawn)	none
COc1ccc(-c2c(C(C)=O)c(C)nc3sc4c(=N)n(N)cnc4c23)cc1	none

Assay outcomes as filed in PubChem BioAssay.
